# From ChEMBL document CHEMBL1122378, “Antiallergic agents. 2. N-(1H-tetrazol-5-yl)-6-phenyl-2-pyridinecarboxamides” (1983)
# What was measured:
# Format in all cases: functional
# Rattus norvegicus [1] = test: Antiallergic activity against passive cutaneous anaphylaxis (PCA) in male Sprague-Dawley rats after 3.0 mg/kg oral administration
# In short: (§1)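 IgE antiserum raised in male Sprague-Dawley rats (ca. 200 g) by immunization with Ascaris suum extract (2 then 0.2 mg protein), bled 2 weeks after the second dose. Recipients got 0.05 mL diluted antiserum intracutaneously on the back. Blued area (product of two diameters) was read at 30 min.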
# Rattus norvegicus [2] = test: Inhibition of passive cutaneous anaphylaxis in male Sprague-Dawley rats following 1 mg/kg p.o. administration; Not significant.; conditions: route oral; in short: as §1
# Rattus norvegicus [3] = test: Antiallergic activity against passive cutaneous anaphylaxis (PCA) in male Sprague-Dawley rats after 0.3 mg/kg oral administration; in short: as §1
# Rattus norvegicus [4] = test: Antiallergic activity against passive cutaneous anaphylaxis (PCA) in male Sprague-Dawley rats after 1.0 mg/kg oral administration; in short: as §1
# Rattus norvegicus [5] = test: Inhibition of passive cutaneous anaphylaxis in male Sprague-Dawley rats following 0.3 mg/kg p.o. administration; Not significant.; conditions: route oral; in short: as §1
# Rattus norvegicus [6] = test: Antiallergic activity against passive cutaneous anaphylaxis (PCA) in male Sprague-Dawley rats after 10.0 mg/kg oral administration;not statistically significant; in short: as §1
# Rattus norvegicus [7] = test: Inhibition of passive cutaneous anaphylaxis in male Sprague-Dawley rats following 10 mg/kg p.o. administration.; conditions: route oral; in short: as §1
# Rattus norvegicus [8] = test: Antiallergic activity against passive cutaneous anaphylaxis (PCA) in male Sprague-Dawley rats after 3.0 mg/kg oral administration;not statistically significant; in short: as §1
smiles,measurement,setting,value
CCCCc1ccc(-c2cc(CC)cc(C(=O)Nc3nn[nH]n3)n2)cc1,inhibition in vivo at 3 mg/kg,Rattus norvegicus [1],70%
same,inhibition in vivo at 1 mg/kg,Rattus norvegicus [2],20%
Cc1ccc(-c2cc(C)cc(C(=O)Nc3nn[nH]n3)n2)cc1,inhibition in vivo at 0.3 mg/kg,Rattus norvegicus [3],51%
same,inhibition in vivo at 3 mg/kg,Rattus norvegicus [1],100%
same,inhibition in vivo at 1 mg/kg,Rattus norvegicus [4],80%
CNc1ccc(-c2cc(C)cc(C(=O)Nc3nn[nH]n3)n2)cc1,inhibition in vivo at 1 mg/kg,Rattus norvegicus [4],89%
same,inhibition in vivo at 0.3 mg/kg,Rattus norvegicus [5],36%
Cc1cccc(-c2cc(C)cc(C(=O)Nc3nn[nH]n3)n2)c1,inhibition in vivo at 3 mg/kg,Rattus norvegicus [1],61%
same,inhibition in vivo at 1 mg/kg,Rattus norvegicus [4],51%
Cc1ccccc1-c1cc(Cl)cc(C(=O)Nc2nn[nH]n2)n1,inhibition in vivo at 10 mg/kg,Rattus norvegicus [6],24%
CCCCc1cc(C(=O)Nc2nn[nH]n2)nc(-c2cccc(C)c2)c1,inhibition in vivo at 3 mg/kg,Rattus norvegicus [1],82%
same,inhibition in vivo at 1 mg/kg,Rattus norvegicus [4],36%
same,inhibition in vivo at 10 mg/kg,Rattus norvegicus [7],100%
COc1ccc(-c2cc(Cl)cc(C(=O)Nc3nn[nH]n3)n2)cc1OC,inhibition in vivo at 3 mg/kg,Rattus norvegicus [8],30%
same,inhibition in vivo at 1 mg/kg,Rattus norvegicus [2],15%
Cc1cc(C(=O)Nc2nn[nH]n2)nc(-c2ccccc2)c1,inhibition in vivo at 3 mg/kg,Rattus norvegicus [1],50%
same,inhibition in vivo at 10 mg/kg,Rattus norvegicus [7],88%
same,inhibition in vivo at 1 mg/kg,Rattus norvegicus [2],23%
COc1cc(C(=O)Nc2nn[nH]n2)nc(-c2ccc(Cl)cc2)c1,inhibition in vivo at 3 mg/kg,Rattus norvegicus [8],12%
same,inhibition in vivo at 1 mg/kg,Rattus norvegicus [4],0%
same,inhibition in vivo at 10 mg/kg,Rattus norvegicus [7],55%
COc1ccc(-c2cccc(C(=O)Nc3nn[nH]n3)n2)cc1,inhibition in vivo at 3 mg/kg,Rattus norvegicus [1],36%
same,inhibition in vivo at 0.3 mg/kg,Rattus norvegicus [5],4%
same,inhibition in vivo at 1 mg/kg,Rattus norvegicus [2],12%
COc1ccc(-c2cc(Cl)cc(C(=O)Nc3nn[nH]n3)n2)cc1,inhibition in vivo at 0.3 mg/kg,Rattus norvegicus [3],40%
same,inhibition in vivo at 3 mg/kg,Rattus norvegicus [1],100%
same,inhibition in vivo at 1 mg/kg,Rattus norvegicus [4],43%
COc1cc(C(=O)Nc2nn[nH]n2)nc(-c2ccccc2)c1,inhibition in vivo at 3 mg/kg,Rattus norvegicus [1],97%
same,inhibition in vivo at 1 mg/kg,Rattus norvegicus [4],62%
same,inhibition in vivo at 10 mg/kg,Rattus norvegicus [7],100%
COc1cc(C(=O)Nc2nn[nH]n2)nc(-c2ccccc2Cl)c1,inhibition in vivo at 10 mg/kg,Rattus norvegicus [6],17%
COc1cc(C(=O)Nc2nn[nH]n2)nc(-c2ccc(N(C)C)cc2)c1,inhibition in vivo at 0.3 mg/kg,Rattus norvegicus [3],29%
same,inhibition in vivo at 3 mg/kg,Rattus norvegicus [1],100%
same,inhibition in vivo at 1 mg/kg,Rattus norvegicus [4],64%
CCCCc1ccc(-c2cc(Cl)cc(C(=O)Nc3nn[nH]n3)n2)cc1,inhibition in vivo at 3 mg/kg,Rattus norvegicus [1],83%
same,inhibition in vivo at 1 mg/kg,Rattus norvegicus [4],0%
COc1cc(C(=O)Nc2nn[nH]n2)nc(-c2ccc([N+](=O)[O-])cc2)c1,inhibition in vivo at 10 mg/kg,Rattus norvegicus [6],6%
Nc1ccc(-c2cc(Cl)cc(C(=O)Nc3nn[nH]n3)n2)cc1,inhibition in vivo at 0.3 mg/kg,Rattus norvegicus [3],39%
same,inhibition in vivo at 3 mg/kg,Rattus norvegicus [1],100%
same,inhibition in vivo at 1 mg/kg,Rattus norvegicus [4],100%
CCc1ccc(-c2cc(OC)cc(C(=O)Nc3nn[nH]n3)n2)cc1,inhibition in vivo at 0.3 mg/kg,Rattus norvegicus [3],23%
same,inhibition in vivo at 1 mg/kg,Rattus norvegicus [4],43%
CCCCc1cc(C(=O)Nc2nn[nH]n2)nc(-c2ccccc2)c1,inhibition in vivo at 3 mg/kg,Rattus norvegicus [1],71%
same,inhibition in vivo at 1 mg/kg,Rattus norvegicus [4],56%
same,inhibition in vivo at 10 mg/kg,Rattus norvegicus [7],100%
Cc1ccc(-c2cc(Cl)cc(C(=O)Nc3nn[nH]n3)n2)cc1,inhibition in vivo at 1 mg/kg,Rattus norvegicus [4],86%
same,inhibition in vivo at 0.3 mg/kg,Rattus norvegicus [5],10%
CCCOc1cc(C(=O)Nc2nn[nH]n2)nc(-c2ccc(N)cc2)c1,inhibition in vivo at 3 mg/kg,Rattus norvegicus [1],68%
same,inhibition in vivo at 1 mg/kg,Rattus norvegicus [4],64%
same,inhibition in vivo at 0.3 mg/kg,Rattus norvegicus [5],7%
COc1cc(C(=O)Nc2nn[nH]n2)nc(-c2cccc(Cl)c2)c1,inhibition in vivo at 3 mg/kg,Rattus norvegicus [1],34%
same,inhibition in vivo at 10 mg/kg,Rattus norvegicus [7],64%
CCN(CC)c1ccc(-c2cc(C)cc(C(=O)Nc3nn[nH]n3)n2)cc1,inhibition in vivo at 0.3 mg/kg,Rattus norvegicus [5],19%
COc1cc(C(=O)Nc2nn[nH]n2)nc(-c2ccc(C)c(C)c2)c1,inhibition in vivo at 3 mg/kg,Rattus norvegicus [1],82%
same,inhibition in vivo at 1 mg/kg,Rattus norvegicus [2],21%
CC(C)Cc1cc(C(=O)Nc2nn[nH]n2)nc(-c2ccccc2)c1,inhibition in vivo at 10 mg/kg,Rattus norvegicus [6],11%
COc1cc(C(=O)Nc2nn[nH]n2)nc(-c2ccc(NC(C)=O)cc2)c1,inhibition in vivo at 3 mg/kg,Rattus norvegicus [8],27%
same,inhibition in vivo at 1 mg/kg,Rattus norvegicus [4],0%
same,inhibition in vivo at 10 mg/kg,Rattus norvegicus [7],100%
Cc1cc(C(=O)Nc2nn[nH]n2)nc(-c2ccc(C(C)C)cc2)c1,inhibition in vivo at 3 mg/kg,Rattus norvegicus [1],100%
same,inhibition in vivo at 1 mg/kg,Rattus norvegicus [4],34%
COc1ccccc1-c1cccc(C(=O)Nc2nn[nH]n2)n1,inhibition in vivo at 10 mg/kg,Rattus norvegicus [7],0%
Cc1ccc(-c2cccc(C(=O)Nc3nn[nH]n3)n2)cc1C,inhibition in vivo at 3 mg/kg,Rattus norvegicus [8],28%
same,inhibition in vivo at 10 mg/kg,Rattus norvegicus [7],39%
COc1cc(C(=O)Nc2nn[nH]n2)nc(-c2ccc(C(C)C)cc2)c1,inhibition in vivo at 1 mg/kg,Rattus norvegicus [4],54%
same,inhibition in vivo at 0.3 mg/kg,Rattus norvegicus [5],29%
CCCc1cc(C(=O)Nc2nn[nH]n2)nc(-c2ccc(C)cc2)c1,inhibition in vivo at 3 mg/kg,Rattus norvegicus [1],50%
same,inhibition in vivo at 10 mg/kg,Rattus norvegicus [7],84%
CCCc1ccc(-c2cc(OC)cc(C(=O)Nc3nn[nH]n3)n2)cc1,inhibition in vivo at 3 mg/kg,Rattus norvegicus [1],93%
same,inhibition in vivo at 1 mg/kg,Rattus norvegicus [4],73%
same,inhibition in vivo at 0.3 mg/kg,Rattus norvegicus [5],32%
CC(=O)Nc1ccc(-c2cc(C)cc(C(=O)Nc3nn[nH]n3)n2)cc1,inhibition in vivo at 3 mg/kg,Rattus norvegicus [8],32%
CCCCc1cc(C(=O)Nc2nn[nH]n2)nc(-c2ccc(CC)cc2)c1,inhibition in vivo at 3 mg/kg,Rattus norvegicus [8],25%
same,inhibition in vivo at 1 mg/kg,Rattus norvegicus [2],19%
Cc1cc(C(=O)Nc2nn[nH]n2)nc(-c2ccc(N(C)C)cc2)c1,inhibition in vivo at 3 mg/kg,Rattus norvegicus [8],24%
COc1cccc(-c2cc(Cl)cc(C(=O)Nc3nn[nH]n3)n2)c1,inhibition in vivo at 0.3 mg/kg,Rattus norvegicus [3],32%
same,inhibition in vivo at 3 mg/kg,Rattus norvegicus [1],95%
same,inhibition in vivo at 1 mg/kg,Rattus norvegicus [4],51%
COc1ccc(-c2cc(OC)cc(C(=O)Nc3nn[nH]n3)n2)cc1,inhibition in vivo at 3 mg/kg,Rattus norvegicus [1],60%
same,inhibition in vivo at 1 mg/kg,Rattus norvegicus [2],25%
CNc1ccc(-c2cc(OC)cc(C(=O)Nc3nn[nH]n3)n2)cc1,inhibition in vivo at 3 mg/kg,Rattus norvegicus [1],79%
same,inhibition in vivo at 1 mg/kg,Rattus norvegicus [2],35%
Nc1ccc(-c2cccc(C(=O)Nc3nn[nH]n3)n2)cc1,inhibition in vivo at 3 mg/kg,Rattus norvegicus [1],81%
same,inhibition in vivo at 1 mg/kg,Rattus norvegicus [4],62%
same,inhibition in vivo at 0.3 mg/kg,Rattus norvegicus [5],11%
CC(C)c1cc(C(=O)Nc2nn[nH]n2)nc(-c2ccc(N)cc2)c1,inhibition in vivo at 3 mg/kg,Rattus norvegicus [8],43%
same,inhibition in vivo at 0.3 mg/kg,Rattus norvegicus [5],22%
same,inhibition in vivo at 1 mg/kg,Rattus norvegicus [2],29%
COc1cc(C(=O)Nc2nn[nH]n2)nc(-c2ccc(C)cc2)c1,inhibition in vivo at 1 mg/kg,Rattus norvegicus [4],42%
same,inhibition in vivo at 0.3 mg/kg,Rattus norvegicus [5],16%
Cc1ccc(-c2cccc(C(=O)Nc3nn[nH]n3)n2)cc1,inhibition in vivo at 1 mg/kg,Rattus norvegicus [4],67%
same,inhibition in vivo at 0.3 mg/kg,Rattus norvegicus [5],21%
CNc1ccc(-c2cccc(C(=O)Nc3nn[nH]n3)n2)cc1,inhibition in vivo at 3 mg/kg,Rattus norvegicus [8],83%
same,inhibition in vivo at 0.3 mg/kg,Rattus norvegicus [5],29%
same,inhibition in vivo at 1 mg/kg,Rattus norvegicus [2],71%
CCCCc1cc(C(=O)Nc2nn[nH]n2)nc(-c2ccc(N)cc2)c1,inhibition in vivo at 0.3 mg/kg,Rattus norvegicus [3],41%
same,inhibition in vivo at 1 mg/kg,Rattus norvegicus [4],81%
CCCc1ccc(-c2cc(Cl)cc(C(=O)Nc3nn[nH]n3)n2)cc1,inhibition in vivo at 0.3 mg/kg,Rattus norvegicus [3],42%
same,inhibition in vivo at 1 mg/kg,Rattus norvegicus [4],78%
COc1cccc(-c2cc(C)cc(C(=O)Nc3nn[nH]n3)n2)c1,inhibition in vivo at 3 mg/kg,Rattus norvegicus [1],65%
same,inhibition in vivo at 1 mg/kg,Rattus norvegicus [2],25%
O=C(Nc1nn[nH]n1)c1cc(Cl)cc(-c2ccccc2)n1,inhibition in vivo at 1 mg/kg,Rattus norvegicus [4],40%
Cc1ccc(-c2cc(CC(C)C)cc(C(=O)Nc3nn[nH]n3)n2)cc1,inhibition in vivo at 3 mg/kg,Rattus norvegicus [1],52%
same,inhibition in vivo at 1 mg/kg,Rattus norvegicus [2],9%
CC(C)c1ccc(-c2cc(Cl)cc(C(=O)Nc3nn[nH]n3)n2)cc1,inhibition in vivo at 3 mg/kg,Rattus norvegicus [1],68%
same,inhibition in vivo at 10 mg/kg,Rattus norvegicus [7],90%
same,inhibition in vivo at 1 mg/kg,Rattus norvegicus [2],14%
CCCCc1ccc(-c2cc(OC)cc(C(=O)Nc3nn[nH]n3)n2)cc1,inhibition in vivo at 3 mg/kg,Rattus norvegicus [1],61%
same,inhibition in vivo at 10 mg/kg,Rattus norvegicus [7],92%
same,inhibition in vivo at 1 mg/kg,Rattus norvegicus [2],29%
CCOc1cc(C(=O)Nc2nn[nH]n2)nc(-c2ccc(N)cc2)c1,inhibition in vivo at 3 mg/kg,Rattus norvegicus [1],62%
same,inhibition in vivo at 1 mg/kg,Rattus norvegicus [4],52%
same,inhibition in vivo at 0.3 mg/kg,Rattus norvegicus [5],19%
CCOc1cc(C(=O)Nc2nn[nH]n2)nc(-c2ccc(C)cc2)c1,inhibition in vivo at 1 mg/kg,Rattus norvegicus [4],65%
same,inhibition in vivo at 0.3 mg/kg,Rattus norvegicus [5],26%
CCc1cc(C(=O)Nc2nn[nH]n2)nc(-c2ccc(C)cc2)c1,inhibition in vivo at 0.3 mg/kg,Rattus norvegicus [5],33%
CCOc1cc(C(=O)Nc2nn[nH]n2)nc(-c2ccc(N(CC)CC)cc2)c1,inhibition in vivo at 0.3 mg/kg,Rattus norvegicus [3],44%
same,inhibition in vivo at 1 mg/kg,Rattus norvegicus [4],66%
CCCc1ccc(-c2cc(C)cc(C(=O)Nc3nn[nH]n3)n2)cc1,inhibition in vivo at 0.3 mg/kg,Rattus norvegicus [5],19%
same,inhibition in vivo at 1 mg/kg,Rattus norvegicus [2],65%
CCc1cc(C(=O)Nc2nn[nH]n2)nc(-c2ccccc2)c1,inhibition in vivo at 3 mg/kg,Rattus norvegicus [1],53%
same,inhibition in vivo at 10 mg/kg,Rattus norvegicus [7],85%
